Test results as given in ChEMBL document CHEMBL2040803, “Synthesis and anticonvulsant activity of ethyl 1-(2-arylhydrazinecarboxamido)-2,2-dimethylcyclopropanecarboxylate derivatives” (Eur J Med Chem, 2012).
Activity calls are given as the source filed them.

What was measured:
[1] = system: Mus musculus; test: Anticonvulsant activity in Kunming mouse assessed as protection against maximal electroshock-induced seizures at 300 mg/kg, ip measured after 0.5 hr; type: functional, organism-based; set-up: dose 300 mg/kg
Summary of the method: (§1)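 Male Kunming mice (20 ± 2.0 g) were dosed ip at 30, 100 and 300 mg/kg as a suspension in 0.5% methylcellulose, one to four mice per dose. A 60-Hz, 50-mA current was applied through corneal electrodes for 0.25 s at 0.5 h and 4.0 h after dosing. Absence of hindlimb tonic extension counted as protection. The value is the minimal dose protecting half or more of the mice.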

[2] = system: Mus musculus; test: Anticonvulsant activity in Kunming mouse assessed as protection against maximal electroshock-induced seizures at 300 mg/kg, ip measured after 4 hrs; type: functional, organism-based; set-up: dose 300 mg/kg; summary of the method: as §1
[3] = system: Mus musculus; test: Anticonvulsant activity in Kunming mouse assessed as protection against subcutaneous pentylenetetrazol-induced clonic seizures at 300 mg/kg, ip measured after 0.5 hrs; type: functional, organism-based; set-up: dose 300 mg/kg
Summary of the method: (§2)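 Male Kunming mice (20 ± 2.0 g) received ip doses of 30, 100 or 300 mg/kg as a suspension in 0.5% methylcellulose, one to four mice per dose. Pentylenetetrazole in 0.9% saline was injected subcutaneously. Protection meant failure to show even a threshold seizure (a single clonic spasm lasting at least 5 s), read at 0.5 h and 4.0 h. Activity was scored as the minimal dose protecting half or more of the mice.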

[4] = system: Mus musculus; test: Anticonvulsant activity in Kunming mouse assessed as protection against subcutaneous pentylenetetrazol-induced clonic seizures at 300 mg/kg, ip measured after 4 hrs; type: functional, organism-based; set-up: dose 300 mg/kg; summary of the method: as §2
[5] = system: Mus musculus; test: Neurotoxicity in Kunming mouse at 300 mg/kg, ip after 0.5 hr by rotorod test; type: toxicity, organism-based; set-up: dose 300 mg/kg, route intraperitoneal; conditions: in vivo
Summary of the method: (§3)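 Trained male Kunming mice were given ip doses of 30, 100 or 300 mg/kg, one to four per dose. They were placed on a 1 in. knurled rod rotating at 6 rpm, and examined at 0.5 h and 4.0 h. Neurotoxicity was inability to keep balance for at least 1 min in each of four trials. The value is the minimal dose giving toxicity in half or more of the mice.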

[6] = system: Mus musculus; test: Neurotoxicity in Kunming mouse at 300 mg/kg, ip after 4 hrs by rotorod test; type: toxicity, organism-based; set-up: dose 300 mg/kg, route intraperitoneal; conditions: in vivo; summary of the method: as §3
[7] = system: Mus musculus; test: Anticonvulsant activity in Kunming mouse assessed as protection against maximal electroshock-induced seizures at 100 mg/kg, ip measured after 0.5 hr; type: functional, organism-based; set-up: dose 100 mg/kg; summary of the method: as §1
[8] = system: Mus musculus; test: Anticonvulsant activity in Kunming mouse assessed as protection against maximal electroshock-induced seizures at 30 mg/kg, ip measured after 0.5 hr; type: functional, organism-based; set-up: dose 30 mg/kg; summary of the method: as §1
[9] = system: Mus musculus; test: Anticonvulsant activity in Kunming mouse assessed as protection against maximal electroshock-induced seizures at 100 mg/kg, ip measured after 4 hrs; type: functional, organism-based; set-up: dose 100 mg/kg; summary of the method: as §1
[10] = system: Mus musculus; test: Anticonvulsant activity in Kunming mouse assessed as protection against subcutaneous pentylenetetrazol-induced clonic seizures at 100 mg/kg, ip measured after 0.5 hrs; type: functional, organism-based; set-up: dose 100 mg/kg; summary of the method: as §2
[11] = system: Mus musculus; test: Anticonvulsant activity in ip dosed Kunming mouse assessed as protection against maximal electroshock-induced seizures; type: functional
[12] = system: Mus musculus; test: Anticonvulsant activity in ip dosed Kunming mouse assessed as protection against subcutaneous pentylenetetrazol-induced clonic seizures; type: functional
[13] = Neurotoxicity in ip dosed Kunming mouse measured 30 mins post compound administration by rotorod test; type: toxicity, organism-based; conditions: in vivo
[14] = organism: Mus musculus; test: Protective index, ratio of TD50 for neurotoxicity in Kunming mouse to ED50 for protection against MES-induced seizures in Kunming mouse; type: functional
[15] = system: Mus musculus; test: Protective index, ratio of TD50 for neurotoxicity in Kunming mouse to ED50 for protection against subcutaneous pentylenetetrazol-induced clonic seizures in Kunming mouse; type: functional
[16] = system: Mus musculus; test: Anticonvulsant activity in Kunming mouse assessed as protection against maximal electroshock-induced seizures at 30 mg/kg, ip measured after 4 hrs; type: functional, organism-based; set-up: dose 30 mg/kg; summary of the method: as §1
[17] = system: Mus musculus; test: Neurotoxicity in Kunming mouse at 100 mg/kg, ip after 0.5 hr by rotorod test; type: toxicity, organism-based; set-up: dose 100 mg/kg, route intraperitoneal; conditions: in vivo; summary of the method: as §3

CCOC(=O)C1(NC(=O)NNC(=O)c2cc(OC)c(OC)c(OC)c2)CC1(C)C (stereo not given)
Activity [1]: Active
Activity [2]: Active
Activity [3]: inactive
Activity [4]: inactive
Activity [5]: Toxic
Activity [6]: Non-toxic

CCOC(=O)C1(NC(=O)NNC(=O)c2ccc([N+](=O)[O-])cc2)CC1(C)C (stereo not given)
Activity [7]: Active
Activity [2]: inactive
Activity [3]: inactive
Activity [4]: inactive
Activity [5]: Non-toxic
Activity [6]: Toxic

CCOC(=O)C1(NC(=O)NNC(=O)c2ccccc2)CC1(C)C (stereo not given)
Activity [1]: Active
Activity [2]: inactive
Activity [3]: Active
Activity [4]: inactive
Activity [5]: Toxic
Activity [6]: Non-toxic

CCOC(=O)C1(NC(=O)NN2C(=O)c3ccccc3C2=O)CC1(C)C (stereo not given)
Activity [8]: Active
Activity [9]: Active
Activity [10]: Active
Activity [4]: Active
Activity [5]: Non-toxic
ED50 [11]: 23.6 mg/kg
ED50 [12]: 213 mg/kg
TD50 at 0.5 h [13]: 352 mg/kg
Ratio TD50/ED50 [14]: 14.9
Ratio TD50/ED50 [15]: 1.7
Activity [6]: Non-toxic

CCOC(=O)C1(NC(=O)NNC(=O)c2ccc(Cl)cc2)CC1(C)C (stereo not given)
Activity [8]: Active
Activity [2]: Active
Activity [3]: inactive
Activity [4]: Active
Activity [5]: Non-toxic
ED50 [11]: 20.1 mg/kg
ED50 [12]: 335 mg/kg
TD50 at 0.5 h [13]: 382 mg/kg
Ratio TD50/ED50 [14]: 19
Ratio TD50/ED50 [15]: 1.1
Activity [6]: Toxic

CCOC(=O)C1(NC(=O)NNC(=O)c2cccc(C)c2)CC1(C)C (stereo not given)
Activity [7]: Active
Activity [2]: inactive
Activity [3]: inactive
Activity [4]: inactive
Activity [5]: Non-toxic
Activity [6]: Non-toxic

CCOC(=O)C1(NC(=O)NNC(=O)c2ccc(C(C)(C)C)cc2)CC1(C)C (stereo not given)
Activity [7]: Active
Activity [2]: inactive
Activity [3]: Active
Activity [4]: inactive
Activity [5]: Non-toxic
Activity [6]: Toxic

CCOC(=O)C1(NC(=O)NNC(=O)c2ccccc2Br)CC1(C)C (stereo not given)
Activity [1]: Active
Activity [16]: Active
Activity [3]: Active
Activity [4]: Active
Activity [5]: Non-toxic
Activity [6]: Non-toxic

CCOC(=O)C1(NC(=O)NNC(=O)c2ccc(N(C)C)cc2)CC1(C)C (stereo not given)
Activity [1]: Active
Activity [2]: Active
Activity [3]: inactive
Activity [4]: inactive
Activity [5]: Non-toxic
Activity [6]: Toxic

CCOC(=O)C1(NC(=O)NNC(=O)c2ccc(OC)c(OC)c2)CC1(C)C (stereo not given)
Activity [1]: Active
Activity [2]: Active
Activity [3]: inactive
Activity [4]: inactive
Activity [5]: Non-toxic
Activity [6]: Toxic

CCOC(=O)C1(NC(=O)NNC(=O)c2ccc(Br)cc2)CC1(C)C (stereo not given)
Activity [7]: Active
Activity [2]: inactive
Activity [3]: inactive
Activity [4]: inactive
Activity [5]: Non-toxic
Activity [6]: Toxic

CCC1(C)CC(=O)NC1=O (stereo not given) [ETHOSUXIMIDE]
Activity [1]: inactive
Activity [2]: inactive
Activity [10]: Active
Activity [4]: Active
Activity [5]: Non-toxic
Activity [6]: Non-toxic

CCOC(=O)C1(NC(=O)NNC(=O)c2cccnc2)CC1(C)C (stereo not given)
Activity [1]: inactive
Activity [2]: inactive
Activity [3]: inactive
Activity [4]: Active
Activity [17]: Toxic
Activity [6]: Toxic

NC(=O)N1c2ccccc2C=Cc2ccccc21 [CARBAMAZEPINE]
ED50 [11]: 8.8 mg/kg
ED50 [12]: > 100 mg/kg
